Rows were chosen to be rich in hits. Some 5.2% of all compounds tested hit in one or more screens of this group.
ZTA counter: ZTA (EBV) inhibition in EBNA-1 counter-screen; ZTA-DNA binding, fluorescence polarization; inhibition, % at 11 µM; 320,000 tested, 0.15% active; AID 2234; in the data active = inhibition above about 33%
EBNA-1 inhibitor: blocks EBNA-1 binding to DNA | EBNA-1 DNA binding, fluorescence polarization | inhibition, % at 14.8 µM | 300,000 tested, 0.34% active; in the data active = inhibition above about 28%
core dimer inh: HCV core protein dimerization inhibition | AID 1899 | TR-FRET GST/Flag-core106 dimerization, 1536-well | inhibition, % at 5 µM | 300,000 tested, 0.33% active;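 active = inhibition above the mean of all tested compounds plus 3 SD, set per screening campaign, cut at about 45% in these data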
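System: GST/Flag-tagged HCV core106 proteins. Incubation: compound-protein-antibody incubation 4 h at 22.5 °C. Technique: HTRF with 340 nm excitation, 617/671 nm emission. Medium: KF-containing HEPES buffer, pH 7.45, DTT, CHAPS, BSA. Read-out: inhibition (%) from 671 over 617 nm ratio. Also added: Eu(K)-anti-GST 90 ng/mL plus XL665-anti-Flag 1 µg/mL.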
PfM18AAP inh-1: blocks P. falciparum M18 aspartyl aminopeptidase | recombinant PfM18AAP, H-Glu-NHMec fluorogenic cleavage | inhibition, % at 7.35 µM | 290,000 tested, 1.2% active;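 active = inhibition above the campaign mean inhibition over all tested compounds plus 3 SD, cut at about 28% in these data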;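 note: 0% = plate median of test compound wells and 100% = 2 mM ZnCl2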
HCV NS3 hel inh: HCV NS3 helicase inhibition; NS3 helicase DNA unwinding, Cy5 molecular beacon fluorescence; inhibition, % at 10.9 µM; 290,000 tested, 0.56% active; AID 1800;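 active = inhibition above the mean of all tested compounds plus 3 SD, set per campaign, cut at about 35% in these data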;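 note: 0% = DMSO wells and 100% = thioflavine S control wells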
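Assay system – hepatitis C virus NS3 helicase domain fragment enzyme · Buffer or medium – MOPS pH 6.5, MgCl2, DTT, Tween20, BSA · Reagent – Cy5/quencher beacon DNA duplex and ATP to start · Compound – single 10.9 µM dose · Timing – 1 h at 25 °C · Technique – Cy5 beacon fluorescence read at start and 1 h · Measure – % inhibition of unwinding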
ALR H2O2 inh: human ALR oxidase inhibition via reduced H2O2; P55789; purified ALR, DTT oxidation, H2O2 HRP-luminol luminescence; inhibition, % (concentration not given with the values); 290,000 tested, 3.8% active; AID 485317;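 active = mean replicate inhibition above about 79%, with every replicate also reaching it, limit read from the data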
Target sequence (P55789 whole entry, looked up): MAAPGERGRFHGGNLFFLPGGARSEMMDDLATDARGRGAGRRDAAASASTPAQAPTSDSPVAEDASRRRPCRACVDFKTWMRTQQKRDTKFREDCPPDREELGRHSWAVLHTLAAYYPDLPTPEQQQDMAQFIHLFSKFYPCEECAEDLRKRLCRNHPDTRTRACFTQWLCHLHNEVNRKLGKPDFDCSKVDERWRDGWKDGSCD
NS3 helicase cf: confirmation of Hepatitis C virus NS3 helicase inhibitors; shares compounds with HCV NS3 hel inh; NS3 helicase DNA unwinding, Cy5 molecular beacon fluorescence; inhibition, % at 10.9 µM; 1,600 tested, 31% active; AID 1943;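 active = inhibition above the mean of all tested compounds plus 3 SD, cutoff set per campaign, cut at about 36% in these data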
DNA FID counter: intercalator displacement, NS3 helicase counter-screen; shares compounds with HCV NS3 hel inh; DNA fluorescent intercalator displacement, fluorescence; inhibition, % at 7.9 µM; 1,600 tested, 4% active; AID 1945; in the data active = inhibition above about 37%;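 note: 0% = vehicle and 100% = reference compound; higher means more displacement of ethidium bromide from the DNA hairpin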
PfM18AAP inh-2: PfM18AAP inhibition, confirmation. shares compounds with PfM18AAP inh-1. 2,400 tested, 28% active. inhibition, % at 7.35 µM. AID 2170. recombinant PfM18AAP, H-Glu-NHMec fluorogenic cleavage;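 active = mean inhibition over replicate wells above the hit cutoff set for the earlier primary screen, cut at about 29% in these data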;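 note: 0% = median of test compound wells and 100% = 2 mM ZnCl2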
CTSL1 counter: counter-screen for PFM18AAP inhibitors: confirmation of human cathepsin L inhibitors | AID 2178 | 2,400 tested, under 10 active | shares compounds with PfM18AAP inh-1 | inhibition, % at 5.96 µM | purified cathepsin L1, Z-Leu-Arg-MCA fluorescence;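 active = average inhibition across replicates above the hit cutoff set in the earlier primary screen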;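 note: 0% = median of test compound wells and 100% = Z-Phe-Ala-diazomethylketone 1 µM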
Target sequence (P07711 whole entry, looked up): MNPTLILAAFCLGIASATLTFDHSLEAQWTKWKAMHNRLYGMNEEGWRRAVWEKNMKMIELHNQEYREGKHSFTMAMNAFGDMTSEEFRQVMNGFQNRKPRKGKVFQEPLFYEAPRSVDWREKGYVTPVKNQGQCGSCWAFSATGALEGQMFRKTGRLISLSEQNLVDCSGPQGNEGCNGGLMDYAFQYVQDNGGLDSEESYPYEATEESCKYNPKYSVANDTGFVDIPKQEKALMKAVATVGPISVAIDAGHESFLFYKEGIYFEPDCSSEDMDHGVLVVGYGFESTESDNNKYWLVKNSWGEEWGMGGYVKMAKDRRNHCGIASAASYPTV
ZTA inh confirm: confirmation of Epstein-Barr virus ZTA DNA binding inhibitors. shares compounds with ZTA counter. Zta-ZRE DNA binding, fluorescence polarization. inhibition, % at 11.1 µM. 320 tested, 30% active;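 active = mean inhibition across triplicate runs above the hit threshold derived for the original primary screen, cut at about 33% in these data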;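 note: 0% = Zta with DMSO and 100% = wells lacking Zta protein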
EBNA1 counter: blocks EBNA-1 DNA binding in ZTA counter-screen; inhibition, % at 14.8 µM; fluorescence polarization; shares compounds with ZTA counter; 320 tested, under 10 active; call rule not given here
The depositor's hits bear a star; nt = no result given.

SMILES	ZTA counter	EBNA-1 inhibitor	core dimer inh	PfM18AAP inh-1	HCV NS3 hel inh	ALR H2O2 inh	NS3 helicase cf	DNA FID counter	PfM18AAP inh-2	CTSL1 counter	others
N#Cc1c(/N=C/c2c(O)n(Cc3ccco3)c(=O)[nH]c2=O)sc2c1CCCC2	7	-1	1	37*	26	82*	nt	nt	-43	-4
COc1cc2c(cc1/C=C/[N+](=O)[O-])OCO2	nt	nt	nt	38*	8	nt	nt	nt	17	1
CC(=O)N1CC(=O)Nc2ccc(Br)cc2C1c1ccc(F)cc1 (stereo not drawn)	-10	-24	-8	4	13	-3	nt	nt	nt	nt
Cc1ccc(C2=CCNCC2)cc1	-9	-3	-5	1	0	-8	nt	nt	nt	nt
CCC(C)N1C(=O)/C(=C\c2cc3c4c(c2)CCCN4CCC3)C(=O)NC1=S (stereo not drawn)	-18	2	22	4	-9	99*	nt	nt	nt	nt
Cc1c(OC(=O)N(C)C)ccc2c1O/C(=C\c1ccco1)C2=O	nt	nt	nt	14	59*	-1	-5	-17	nt	nt
O=C1NC(=O)N(c2ccccc2)C(=O)/C1=C/C=C/c1ccco1	28	10	5	24	45*	97*	-5	14	nt	nt
CCN(CC)c1ccc(N=Cc2c(O)n(Cc3ccco3)c(=O)[nH]c2=O)cc1	37*	-7	6	42*	37*	5	4	-2	-52	0	ZTA inh confirm=4;EBNA1 counter=-10
Cn1c(O)c(/C=N/N2CCCCC2)c(=O)[nH]c1=O	37*	2	2	2	1	68	nt	nt	nt	nt	ZTA inh confirm=1;EBNA1 counter=4
Clc1ccccc1CNC1CN2CCC1CC2 (stereo not drawn)	6	-6	-10	-1	-14	13	nt	nt	nt	nt
CN(C)C1C(=O)C(C(N)=O)=C(O)C2(O)C(=O)C3=C(O)c4c(O)cccc4C(C)(O)C3C(O)C12 (stereo not drawn)	-3	6	-9	56*	96*	7	10	19	-21	1
O=C(O)Cn1cc(C=C2C(=O)NC(=O)NC2=O)c2ccccc21	3	-1	15	27	15	49	nt	nt	nt	nt
Cc1ccc(-c2nc(N(C)C3CCN(C)CC3)c3ccccc3n2)cc1	3	-3	-1	9	38*	-61	17	84*	nt	nt
COCCCn1c(-c2ccc(OC)cc2)cc(C(=O)NC2CCCCCCC2)c1C	12	2	5	-6	-4	51	nt	nt	nt	nt
CCCCCCC(C)(C)c1ccc([C@@H]2C[C@H](O)CC[C@H]2CCCO)c(O)c1	3	4	-16	nt	nt	7	nt	nt	nt	nt
NNc1n[nH]c(=S)n1N	9	7	1	42*	-2	-12	nt	nt	40*	3
O=C1NC(=O)N(Cc2ccccc2)C(=O)/C1=C\C=C\c1ccco1	5	3	15	30*	42*	19	23	12	nt	nt
C[C@]12CC[C@@H]3c4ccc(O)c(O)c4CC[C@H]3[C@@H]1CC[C@@H]2O	-7	-1	5	57*	10	11	nt	nt	92*	-4
COc1ccc(N=Cc2c(O)n(-c3ccc(C)cc3)c(=O)[nH]c2=O)cc1	15	1	5	-4	7	-5	nt	nt	nt	nt
CN1C(=O)C(Cc2ccc3c(c2)OCO3)C(=O)N(C)C1=O	-4	-2	-7	34*	-3	-14	nt	nt	0	-3
Nc1ccccc1C(=O)OCc1ccc([N+](=O)[O-])cc1	-1	-8	3	3	-5	-2	nt	nt	nt	nt
O=C(O)CC1OCC=C2CN3CCC45C6=CC(=O)C(=O)C([N+](=O)[O-])=C6NC4C1C2CC35 (stereo not drawn)	41*	-19	22	24	19	61	-16	17	nt	nt	ZTA inh confirm=67*;EBNA1 counter=-2
CCc1ccc(N2C(=O)NC(=O)/C(=C\c3cc(C)n(-c4cc(C(=O)O)cc(C(=O)O)c4)c3C)C2=O)cc1	37*	-7	9	32*	40*	11	-5	5	-22	-1	ZTA inh confirm=28;EBNA1 counter=-8
CC(C)NC(=O)Cn1cc(C(=O)c2ccccc2F)c2ccccc21	4	-11	-2	3	-3	-3	nt	nt	nt	nt
Cc1ccc(N2C(=O)NC(=O)/C(=C/c3ccc(-c4ccc(C(=O)O)c(Cl)c4)o3)C2=O)cc1	0	6	7	9	39*	97*	36*	9	nt	nt
SMILES	ZTA counter	EBNA-1 inhibitor	core dimer inh	PfM18AAP inh-1	HCV NS3 hel inh	ALR H2O2 inh	NS3 helicase cf	DNA FID counter	PfM18AAP inh-2	CTSL1 counter	others
O=C1NC(=O)C(Sc2ccccc2[N+](=O)[O-])C(=O)N1	-2	5	-9	27	2	11	nt	nt	nt	nt
CCC(C)N1C(=O)/C(=C\c2ccc(N3CCCCCC3)cc2)C(=O)NC1=S (stereo not drawn)	4	0	13	-1	7	9	nt	nt	nt	nt
C[n+]1c2ccccc2nc2ccc(NCCO)cc21	60*	22	-102	5	21	-17	nt	nt	nt	nt	ZTA inh confirm=48*;EBNA1 counter=27
N#CC1=C(N)Oc2c(c(=O)oc3ccccc23)C1c1cccnc1 (stereo not drawn)	-10	5	1	-2	10	23	nt	nt	nt	nt
O=C(Cn1nc(-c2ccccc2)ccc1=O)N1CCC2(CC1)OCCO2	9	-3	1	-5	-8	-6	nt	nt	nt	nt
O=c1oc2ccccc2c(O)c1C(c1ccc([N+](=O)[O-])cc1)c1c(O)c2ccccc2oc1=O	nt	nt	nt	14	0	nt	nt	nt	nt	nt
C/C(CC(c1ccccc1)c1c(O)c2ccccc2oc1=O)=N\Nc1ccc([N+](=O)[O-])cc1[N+](=O)[O-] (stereo not drawn)	2	-3	11	36*	13	13	nt	nt	-28	-1
[Cl][Pt+2][Cl].[NH-]C1CCCCC1[NH-] (stereo not drawn)	7	-1	1	nt	nt	43	nt	nt	nt	nt
CNC(=O)Oc1cccc2ccccc12	-3	8	-3	-4	6	-27	nt	nt	nt	nt

Compound activity deposited in PubChem BioAssay by several laboratories.
